Test results published in ChEMBL document CHEMBL5724801, “EUbOPEN Chemogenomics Library - Multiplex” (2024).
“And” between values parts separate entries of the source, which are not always exact repeats. Equal values may be shown once.

tested on: U2OS; assay: Multiplex assay against U2OS; type: toxicity, cell-based; details: human, 12 h, 1 µM, compound concentration 1 uM
Outline: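 Compound was added to live cells that had been stained at seeding with Hoechst33342, BioTracker Green Microtubule Cytoskeleton Dye, MitoTracker Red and Annexin V Alexa Fluor 680, and imaging followed on a CQ1 microscope at 37°C and 5% CO2. CellPathfinder machine-learning gating divided cells into Hoechst high-intensity objects or normal cells, normal cells into healthy, pyknosed or fragmented nuclei, and pyknosed cells into mitotic or apoptotic. Tubulin, mitochondrial-mass and membrane-permeability phenotypes are per cents of healthy-nucleus cells.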

SMILES | Population Apoptotic (%) | Population Fragmented Nuclei (%) | Population Healthy Nuclei (%) | Population Hoechst High Intensity Objects (%) | Population Membrane Permeable-Phenotype (%) | Population Mitochondria Different-Phenotype (%) | Population Mitotic Cells (%) | Population Normal (%) | Population Pyknosed Nuclei (%) | Population Tubulin-Different-Phenotype (%)
CNc1nc(NCc2ncccn2)c2c(-c3ccc4ncccc4c3)c[nH]c2n1 | 34.88% and 46.15% | 1.68% and 0.68% | 88.01% and 90.48% | 0% | 1.36% and 3.01% | 0% and 4.51% | 65.12% and 53.85% | 100% | 10.31% and 8.84% | 0.82% and 0.75%
Br.CS(=O)(=O)Nc1c(O)ccc2c1CCCC2C1=NCCN1 (configuration not stated) | 63% and 80% | 20% and 13% | 75% and 82% | 2% and 0% | 3% and 5% | 2% and 1% | 36% and 20% | 97% and 100% | 3% | 2% and 1%

same assay, conditions: human, 12 h, 1 µM, compound concentration 1 uM

SMILES | Total Cell Count
CNc1nc(NCc2ncccn2)c2c(-c3ccc4ncccc4c3)c[nH]c2n1 | 417 and 147
Br.CS(=O)(=O)Nc1c(O)ccc2c1CCCC2C1=NCCN1 (configuration not stated) | 288 and 151

same assay, conditions: human, 12 h, 10 µM, compound concentration 10 uM

SMILES | Population Apoptotic (%) | Population Fragmented Nuclei (%) | Population Healthy Nuclei (%) | Population Hoechst High Intensity Objects (%) | Population Membrane Permeable-Phenotype (%) | Population Mitotic Cells (%) | Population Normal (%) | Population Pyknosed Nuclei (%) | Population Tubulin-Different-Phenotype (%) | Total Cell Count
CNc1nc(NCc2ncccn2)c2c(-c3ccc4ncccc4c3)c[nH]c2n1 | 30.95% and 40% | 0.88% and 3.14% | 86.76% and 84.28% | 0% | 6.44% and 8.21% | 69.05% and 60% | 100% | 12.35% and 12.58% | 6.78% and 4.48% | 340 and 159
Br.CS(=O)(=O)Nc1c(O)ccc2c1CCCC2C1=NCCN1 (configuration not stated) | 69% and 100% | 36% and 22% | 57% and 75% | 1% and 0% | 8% and 6% |  | 98% and 100% | 6% and 2% | 1% | 215 and 84

same assay, conditions: human, 12 h, 10 µM, compound concentration 10 uM

SMILES | Population Mitochondria Different-Phenotype (%)
Br.CS(=O)(=O)Nc1c(O)ccc2c1CCCC2C1=NCCN1 (configuration not stated) | 0% and 6%

same assay, conditions: human, 24 h, 1 µM, compound concentration 1 uM

SMILES | Population Apoptotic (%) | Population Fragmented Nuclei (%) | Population Healthy Nuclei (%) | Population Hoechst High Intensity Objects (%) | Population Membrane Permeable-Phenotype (%) | Population Mitochondria Different-Phenotype (%) | Population Mitotic Cells (%) | Population Normal (%) | Population Pyknosed Nuclei (%) | Population Tubulin-Different-Phenotype (%)
CNc1nc(NCc2ncccn2)c2c(-c3ccc4ncccc4c3)c[nH]c2n1 | 48.89% and 42.86% | 2.09% and 2.01% | 90.09% and 83.92% | 0% | 0.58% and 1.2% | 0.19% and 6.59% | 51.11% and 57.14% | 100% | 7.83% and 14.07% | 0.58% and 0.6%
Br.CS(=O)(=O)Nc1c(O)ccc2c1CCCC2C1=NCCN1 (configuration not stated) | 76% and 92% | 18% and 14% | 73% and 78% | 2% and 1% | 3% and 7% | 2% |  | 97% and 98% | 7% | 2% and 4%

same assay, conditions: human, 24 h, 1 µM, compound concentration 1 uM

SMILES | Total Cell Count
CNc1nc(NCc2ncccn2)c2c(-c3ccc4ncccc4c3)c[nH]c2n1 | 575 and 199
Br.CS(=O)(=O)Nc1c(O)ccc2c1CCCC2C1=NCCN1 (configuration not stated) | 341 and 185

same assay, conditions: human, 24 h, 10 µM, compound concentration 10 uM

SMILES | Population Apoptotic (%) | Population Fragmented Nuclei (%) | Population Healthy Nuclei (%) | Population Hoechst High Intensity Objects (%) | Population Membrane Permeable-Phenotype (%) | Population Mitotic Cells (%) | Population Normal (%) | Population Pyknosed Nuclei (%) | Population Tubulin-Different-Phenotype (%) | Total Cell Count
CNc1nc(NCc2ncccn2)c2c(-c3ccc4ncccc4c3)c[nH]c2n1 | 29.41% and 43.75% | 2.37% and 4.04% | 89.57% and 87.88% | 0% | 1.59% and 2.3% | 70.59% and 56.25% | 100% | 8.06% and 8.08% | 2.12% and 1.15% | 422 and 198
Br.CS(=O)(=O)Nc1c(O)ccc2c1CCCC2C1=NCCN1 (configuration not stated) | 86% and 100% | 31% and 16% | 62% and 80% | 2% and 0% | 5% and 3% | 13% and 0% | 97% and 100% | 6% and 2% | 2% and 3% | 240 and 103

same assay, conditions: human, 24 h, 10 µM, compound concentration 10 uM

SMILES | Population Mitochondria Different-Phenotype (%)
Br.CS(=O)(=O)Nc1c(O)ccc2c1CCCC2C1=NCCN1 (configuration not stated) | 1% and 4%

same assay, conditions: human, 48 h, 1 µM, compound concentration 1 uM

SMILES | Population Apoptotic (%) | Population Fragmented Nuclei (%) | Population Healthy Nuclei (%) | Population Hoechst High Intensity Objects (%) | Population Membrane Permeable-Phenotype (%) | Population Mitochondria Different-Phenotype (%) | Population Mitotic Cells (%) | Population Normal (%) | Population Pyknosed Nuclei (%) | Population Tubulin-Different-Phenotype (%)
CNc1nc(NCc2ncccn2)c2c(-c3ccc4ncccc4c3)c[nH]c2n1 | 45% and 54.29% | 3.04% and 1.19% | 87.45% and 88.36% | 0% | 1.2% and 1.35% | 0.11% and 4.39% | 55% and 45.71% | 100% | 9.51% and 10.45% | 1.41% and 0.68%
Br.CS(=O)(=O)Nc1c(O)ccc2c1CCCC2C1=NCCN1 (configuration not stated) | 74% and 81% | 14% and 13% | 78% and 76% | 1% | 2% and 5% | 2% | 25% and 18% | 98% | 6% and 10% | 2% and 1%

same assay, conditions: human, 48 h, 1 µM, compound concentration 1 uM

SMILES | Total Cell Count
Br.CS(=O)(=O)Nc1c(O)ccc2c1CCCC2C1=NCCN1 (configuration not stated) | 484 and 253

same assay, conditions: human, 48 h, 10 µM, compound concentration 10 uM

SMILES | Population Apoptotic (%) | Population Fragmented Nuclei (%) | Population Healthy Nuclei (%) | Population Hoechst High Intensity Objects (%) | Population Membrane Permeable-Phenotype (%) | Population Mitochondria Different-Phenotype (%) | Population Mitotic Cells (%) | Population Normal (%) | Population Pyknosed Nuclei (%) | Population Tubulin-Different-Phenotype (%)
CNc1nc(NCc2ncccn2)c2c(-c3ccc4ncccc4c3)c[nH]c2n1 | 55.56% and 56% | 1.27% and 3.63% | 89.84% and 88.12% | 0% | 0.94% and 1.87% | 0.78% and 7.87% | 44.44% and 44% | 100% | 8.89% and 8.25% | 1.88% and 1.5%
Br.CS(=O)(=O)Nc1c(O)ccc2c1CCCC2C1=NCCN1 (configuration not stated) | 90% and 100% | 23% and 17% | 70% and 74% | 1% and 0% | 5% and 3% | 1% and 6% | 10% and 0% | 98% and 100% | 6% and 7% | 2%

same assay, conditions: human, 48 h, 10 µM, compound concentration 10 uM

SMILES | Total Cell Count
CNc1nc(NCc2ncccn2)c2c(-c3ccc4ncccc4c3)c[nH]c2n1 | 709 and 303
Br.CS(=O)(=O)Nc1c(O)ccc2c1CCCC2C1=NCCN1 (configuration not stated) | 333 and 152
